Experimental data of several laboratories.
Each line is one published result; the experiments were not run side by side. pIC50: −log10 of the molar value.
Effect on: cell growth or viability

Structure (SMILES)	cell line	method	tested at	time	quantity	value
Oc1ccc(Nc2nc(-c3ccc(Cl)cc3)cs2)cc1	WM35	MTS	–	48 h	pIC50	4.99
COc1ccc(/C=C\c2cc(OC)c(OC)c(OC)c2)cc1O	CCRF-CEM	–	–	48 h	CC50	36 nM
COc1ccc(C2=Nn3c(NN=C4C(=O)Nc5ccc(OC)cc54)nnc3SC2)cc1	SNB-75	SRB	10 µM	–	inhibition	16%
COc1cccc(-c2cn(-c3cc(=O)oc4ccc(Br)cc34)nn2)c1	CCRF-CEM	–	–	48 h	CC50	10300 nM
COc1ccc(-c2ccc(-c3ccc(C(=N)N)nc3)s2)cc1Cl	SNB-75	SRB	–	–	GI50	1430 nM
CC(C)C[C@H](NC(=O)[C@H](Cc1ccccc1)NC(=O)c1cnccn1)B(O)O	EPLC-272H	ATP luminescence	–	–	pIC50	8.07
O=C(N/N=C/c1c(O)ccc2ccccc12)c1cc(-c2ccc3ccccc3c2)n[nH]1	WM35	MTS	–	24 h	pIC50	4.43
COc1cc(Nc2nccc(-c3cnn4nc(OC)ccc34)n2)cc(C(F)(F)F)c1	RKO	ATP luminescence	–	–	pIC50	6.57
COc1ccc(-c2ccc(-c3ccc(C(=N)N)nc3)s2)cc1	UACC-257	SRB	–	–	GI50	1800 nM
